Measured values taken from ChEMBL document CHEMBL4477211, “Synthesis and Investigation of Tetrahydro-β-carboline Derivatives as Inhibitors of the Breast Cancer Resistance Protein (ABCG2)” (J Med Chem, 2016).

Legend:
[1] = target: T1, Broad substrate specificity ATP-binding cassette transporter ABCG2 (Homo sapiens, UniProt Q9UNQ0); assay: Inhibition of human ABCG2 expressed in MDCK2 cells assessed as reduction in Hoechst 33342 efflux pre-incubated for 30 mins before Hoechst 33342 addition and measured for 120 mins by microplate reader analysis; assay type: cell-based; conditions: read-out: IC50
T1 sequence (Q9UNQ0 whole entry): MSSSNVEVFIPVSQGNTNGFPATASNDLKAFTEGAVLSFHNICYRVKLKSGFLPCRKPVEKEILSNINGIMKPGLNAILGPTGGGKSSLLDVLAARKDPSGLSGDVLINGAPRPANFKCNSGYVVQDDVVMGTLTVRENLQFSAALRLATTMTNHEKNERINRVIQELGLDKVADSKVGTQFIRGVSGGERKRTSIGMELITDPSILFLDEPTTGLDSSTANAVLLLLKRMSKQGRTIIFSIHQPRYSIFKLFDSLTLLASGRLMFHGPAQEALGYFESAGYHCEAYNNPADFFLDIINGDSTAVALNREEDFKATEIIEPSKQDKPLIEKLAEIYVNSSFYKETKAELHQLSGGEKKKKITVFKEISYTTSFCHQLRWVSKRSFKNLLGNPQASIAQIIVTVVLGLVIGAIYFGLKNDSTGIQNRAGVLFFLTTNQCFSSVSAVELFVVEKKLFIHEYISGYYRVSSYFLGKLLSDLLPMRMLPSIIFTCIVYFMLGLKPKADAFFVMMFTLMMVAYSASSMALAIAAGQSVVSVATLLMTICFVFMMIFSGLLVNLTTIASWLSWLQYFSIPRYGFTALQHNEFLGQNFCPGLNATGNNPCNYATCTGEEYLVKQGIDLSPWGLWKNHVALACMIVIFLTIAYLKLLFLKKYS
Method in brief: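 Compound dilutions up to 10 µM (from 10 mM DMSO stocks) pre-incubated 30 min at 37 °C. Hoechst 33342 then added from 6 µM solution. Fluorescence (ex 355/em 460 nm) read each 60 s over 120 min.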

[2] = target: ATP-dependent translocase ABCB1 (Homo sapiens, UniProt P08183); assay: Inhibition of ABCB1 in human A2780/ADR cells assessed as reduction in calcein AM efflux pre-incubated for 30 mins before calcein AM addition and measured for 60 mins by microplate reader analysis relative to control; assay type: cell-based
Sequence of ATP-dependent translocase ABCB1 (P08183 whole entry): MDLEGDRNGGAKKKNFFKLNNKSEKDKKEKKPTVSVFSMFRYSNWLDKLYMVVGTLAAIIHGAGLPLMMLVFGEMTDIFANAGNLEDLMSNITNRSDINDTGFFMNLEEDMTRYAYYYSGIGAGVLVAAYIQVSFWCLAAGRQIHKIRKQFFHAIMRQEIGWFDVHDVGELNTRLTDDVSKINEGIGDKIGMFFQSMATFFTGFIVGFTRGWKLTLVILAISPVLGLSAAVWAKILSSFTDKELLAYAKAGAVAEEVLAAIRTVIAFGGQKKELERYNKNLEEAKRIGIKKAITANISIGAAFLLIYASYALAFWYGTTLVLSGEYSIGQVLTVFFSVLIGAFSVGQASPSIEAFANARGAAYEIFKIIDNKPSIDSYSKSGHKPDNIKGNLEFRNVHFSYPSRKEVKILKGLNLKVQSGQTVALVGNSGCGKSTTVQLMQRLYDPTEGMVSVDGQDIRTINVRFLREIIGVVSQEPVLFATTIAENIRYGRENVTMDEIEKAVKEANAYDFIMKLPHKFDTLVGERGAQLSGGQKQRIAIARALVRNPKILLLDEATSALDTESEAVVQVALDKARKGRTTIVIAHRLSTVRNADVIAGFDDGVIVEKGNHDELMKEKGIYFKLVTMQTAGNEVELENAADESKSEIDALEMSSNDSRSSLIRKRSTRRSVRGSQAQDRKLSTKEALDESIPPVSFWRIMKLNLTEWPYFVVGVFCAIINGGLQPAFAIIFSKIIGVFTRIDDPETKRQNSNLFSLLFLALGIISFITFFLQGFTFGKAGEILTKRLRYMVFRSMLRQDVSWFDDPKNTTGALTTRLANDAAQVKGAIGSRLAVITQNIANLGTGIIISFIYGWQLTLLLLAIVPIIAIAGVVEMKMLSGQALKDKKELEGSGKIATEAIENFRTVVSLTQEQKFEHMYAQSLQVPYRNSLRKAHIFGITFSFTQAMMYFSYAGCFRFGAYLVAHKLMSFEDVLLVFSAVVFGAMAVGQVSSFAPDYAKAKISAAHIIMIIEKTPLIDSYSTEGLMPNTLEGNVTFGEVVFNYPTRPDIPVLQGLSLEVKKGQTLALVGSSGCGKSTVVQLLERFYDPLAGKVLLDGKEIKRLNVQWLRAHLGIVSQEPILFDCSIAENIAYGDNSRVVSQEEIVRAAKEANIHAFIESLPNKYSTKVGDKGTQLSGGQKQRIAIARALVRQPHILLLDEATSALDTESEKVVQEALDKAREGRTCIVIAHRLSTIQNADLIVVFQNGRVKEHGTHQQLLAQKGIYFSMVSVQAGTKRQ

[3] = target: ABCB1 (Homo sapiens, UniProt P08183); assay: Inhibition of ABCB1 in human A2780/ADR cells assessed as reduction in calcein AM efflux at 10 uM pre-incubated for 30 mins before calcein AM addition and measured for 60 mins by microplate reader analysis relative to control; assay type: cell-based; conditions: probe calcein AM
Sequence of ABCB1 (P08183 whole entry): as above
Method in brief: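 Compound at 10 µM pre-incubated 30 min at 37 °C. Calcein AM added from 3.125 µM solution. Fluorescence (ex 485/em 520 nm) read every 60 s for 60 min.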

[4] = target: T1, Broad substrate specificity ATP-binding cassette transporter ABCG2; assay: Reversal of human ABCG2-mediated resistance to SN-38 in human ABCG2 expressed MDCK2 cells assessed as reduction in SN-38 GI50 after 72 hrs by MTT assay
[5] = target: T2, ABCG2 (Homo sapiens, UniProt Q9UNQ0); assay: Ratio of IC50 for human ABCG2 expressed in baculovirus infected Sf9 cell membrane assessed as inhibition of vanadate sensitive quercetin-stimulated ATPase activity to IC50 for human ABCG2 expressed in baculovirus infected Sf9 cell membrane assessed as inhibition of vanadate sensitive basal ATPase activity; conditions: read-out: Ratio IC50
T2 sequence (Q9UNQ0 whole entry): T1 sequence (Q9UNQ0 whole entry)

[6] = Cytotoxicity against MDCK2 cells expressing human ABCG2 assessed as reduction in cell viability after 72 hrs by MTT assay; assay type: ADME, cell-based, Canis lupus familiaris; conditions: dog, MDCK2 (MDCK-II) cells expressing human ABCG2
Method in brief: (§1)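 MDCK II cells retrovirally transfected with human ABCG2-GFP cDNA, and wild-type MDCK II, in DMEM with 10% FBS. Seeded at 3 x 10^3 cells/well and attached 6 h at 37 °C, 5% CO2. Compounds up to 100 µM for 72 h. Controls were 10% DMSO and medium. MTT (5 mg/ml) added for 1 h, read at 570 nm minus 690 nm. Data normalised; GI50 from variable-slope sigmoidal fit.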

[7] = Ratio of GI50 for MDCK2 cells expressing human ABCG2 to IC50 for human ABCG2 expressed in MDCK2 cells
[8] = target: T1, Broad substrate specificity ATP-binding cassette transporter ABCG2; assay: Inhibition of human ABCG2 expressed in baculovirus infected Sf9 cell membrane assessed as inhibition of vanadate sensitive ATPase activity at 1 uM after 20 mins by colorimetric method; conditions: sf9, 20 min
[9] = Ratio of GI50 for wild-type MDCK2 cells to IC50 for human ABCG2 expressed in MDCK2 cells
[10] = target: T1, Broad substrate specificity ATP-binding cassette transporter ABCG2; assay: Inhibition of human ABCG2 expressed in baculovirus infected Sf9 cell membrane assessed as inhibition of vanadate sensitive basal ATPase activity after 20 mins by colorimetric method
Method in brief: (§2)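 Cholesterol-loaded membranes from Sf9 cells infected with baculovirus carrying human wild-type ABCG2; 10 µg protein per reaction. Buffer: 40 mM MOPS-Tris pH 7.0, 50 mM KCl, 2 mM DTT, 0.5 mM EGTA-Tris, 5 mM azide, 1 mM ouabain. Started with 3.3 mM MgATP, 20 min at 37 °C, stopped with SDS. Pi measured by molybdate/ascorbate colour at 880 nm against K2HPO4 standard.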

[11] = target: T1, Broad substrate specificity ATP-binding cassette transporter ABCG2; assay: Inhibition of human ABCG2 expressed in baculovirus infected Sf9 cell membrane assessed as inhibition of vanadate sensitive quercetin-stimulated ATPase activity after 20 mins by colorimetric method; method in brief: as §2
[12] = Cytotoxicity against wild-type MDCK2 cells assessed as reduction in cell viability after 72 hrs by MTT assay; assay type: cell-based, Canis lupus familiaris; conditions: dog, wild-type MDCK2 (MDCK-II) cells; method in brief: as §1
[13] = Solubility in pH 7.4 Krebs-HEPES buffer at 10 uM after 2 hrs by UV-visible spectrophotometric analysis; assay type: physicochemical; conditions: pH 7.4, 2 h
Method in brief: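 10 µM test solutions prepared from DMSO stocks as for the Hoechst 33342 assay, in Krebs-HEPES pH 7.4. Absorbance at an absorption peak maximum recorded every 120 s for 2 h at room temperature by UV/visible spectrophotometer.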

With `N#Cc1cccc(C2c3[nH]c4ccccc4c3CCN2C(=O)c2ccccc2)c1` (stereo not drawn) the IC50 [1] was 2 µM, the IC50 [2] was 6.55 µM and the inhibition at 1 h, 10 µM [3] was > 25%.

With `COc1ccc(C2c3[nH]c4ccccc4c3CCN2C(=O)c2ccccc2)cc1OC` (stereo not drawn) the IC50 [1] was 3.62 µM, the IC50 [2] was 7.33 µM and the inhibition at 1 h, 10 µM [3] was > 25%.

With `O=C(c1ccccc1)N1CCc2c([nH]c3ccccc23)C1c1ccc(F)cc1` (stereo not drawn) the IC50 [1] was 1.89 µM, the IC50 [2] was 13.4 µM and the inhibition at 1 h, 10 µM [3] was > 25%.

For `COc1ccc(C(=O)N2CCc3c([nH]c4ccccc34)C2c2ccccc2)cc1` (stereo not drawn), the IC50 [1] was 1.75 µM, the IC50 [2] was 9.55 µM and the inhibition at 1 h, 10 µM [3] was > 25%.

For `O=C(c1ccc(Cl)cc1)N1CCc2c([nH]c3ccccc23)C1c1ccc(F)c(F)c1` (stereo not drawn), the IC50 [1] was 1.26 µM, the IC50 [2] was 23.4 µM and the inhibition at 1 h, 10 µM [3] was > 25%.

For `COc1ccc(C(=O)N2CCc3c([nH]c4ccccc34)C2c2ccc(Cl)c(Cl)c2)cc1OC` (stereo not drawn), the IC50 [1] was 0.698 µM, the IC50 [2] was 14.3 µM and the inhibition at 1 h, 10 µM [3] was > 25%.

For `COc1ccc(C(=O)N2CCc3c([nH]c4ccccc34)C2c2cccc(Cl)c2)cc1` (stereo not drawn), the IC50 [1] was 0.883 µM, the IC50 [2] was 19.2 µM and the inhibition at 1 h, 10 µM [3] was > 25%.

In the case of `O=C(c1ccccc1)N1CCc2c([nH]c3ccccc23)C1c1ccc(Br)cc1` (stereo not drawn), the Activity [4] is reported as “Dose-dependent effect”, the selectivity ratio [5] is reported as 7.7 and the IC50 [1] is reported as 0.687 µM. For the same molecule, the GI50 at 72 h [6] was 20.6 µM, the Ratio [7] was 20 - 30 and the “inhibition (INH)” value [8] was “Active”. For the same molecule, the inhibition at 1 h, 10 µM [3] was < 25%, the Ratio [9] was 20 - 30 and the IC50 [10] was 0.112 µM. The IC50 [11] was 0.863 µM and the GI50 at 72 h [12] was 19.4 µM.

With `COc1ccc(C(=O)N2CCc3c([nH]c4ccccc34)C2c2ccc(F)c(F)c2)cc1` (stereo not drawn) the IC50 [1] was 0.805 µM, the IC50 [2] was 8.24 µM and the inhibition at 1 h, 10 µM [3] was > 25%.

For `CC(=O)Nc1ccc(C2c3[nH]c4ccccc4c3CCN2C(=O)c2ccccc2)cc1` (stereo not drawn), the solubility [13] was “Soluble”, the IC50 [1] was 7.82 µM and the IC50 [2] was 7.4 µM. For the same molecule, the inhibition at 1 h, 10 µM [3] was > 25%.

In the case of `COc1ccc(C(=O)N2CCc3c([nH]c4ccccc34)C2c2ccc(F)c(F)c2)cc1OC` (stereo not drawn), the IC50 [1] is reported as 1.1 µM, the IC50 [2] is reported as 2.86 µM and the inhibition at 1 h, 10 µM [3] is reported as > 25%.

With `O=C(c1ccccc1)N1CCc2c([nH]c3ccccc23)C1c1ccccc1` (stereo not drawn) the Activity [4] was “Dose-dependent effect”, the selectivity ratio [5] was 10.3 and the solubility [13] was “Soluble”. The IC50 [1] was 2.78 µM, the GI50 at 72 h [6] was 12.9 µM and the “inhibition (INH)” value [8] was “Active”. The IC50 [2] was 7.94 µM, the inhibition at 1 h, 10 µM [3] was > 25% and the IC50 [10] was 0.196 µM. For the same molecule, the IC50 [11] was 2.02 µM and the GI50 at 72 h [12] was 12.4 µM.

For `Clc1ccc(C2c3[nH]c4ccccc4c3CCN2Cc2ccccc2)cc1Cl` (stereo not drawn), the solubility [13] was “Soluble”, the IC50 [1] was > 10 µM and the inhibition at 1 h, 10 µM [3] was < 25%.

With `O=C(c1ccccc1)N1CCc2c([nH]c3ccccc23)C1c1ccccc1F` (stereo not drawn) the IC50 [1] was 4.49 µM, the IC50 [2] was 11.3 µM and the inhibition at 1 h, 10 µM [3] was > 25%.

With `COc1ccc(C(=O)N2CCc3c([nH]c4ccccc34)C2c2cccc(OC)c2)cc1` (stereo not drawn) the IC50 [1] was 1.45 µM, the IC50 [2] was 3.38 µM and the inhibition at 1 h, 10 µM [3] was > 25%.

For `CC(C)CC1c2[nH]c3ccccc3c2CCN1C(=O)c1ccccc1` (stereo not drawn), the IC50 [1] was 2.33 µM, the IC50 [2] was 12.9 µM and the inhibition at 1 h, 10 µM [3] was > 25%.

For `COc1ccc2c(c1)[nH]c1c(C)nccc12` [HARMINE], the GI50 at 72 h [6] was 2.42 µM, the “inhibition (INH)” value [8] was “Not Active” and the GI50 at 72 h [12] was 2.3 µM.
